Screens from PubChem BioAssay.
BB579 growth dn = growth inhibitors of yeast BB579 in restrictive medium, primary screen, yeast lifespan-shortening project, S. cerevisiae | OD615, 48 h | inhibition, % at 10 µM | 0.51% of 140,000 active | AID 804, 2007;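 active = inhibition above a set limit, 3 SD over the mean compound inhibition, cut at about 44% in these data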
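System: DeaD yeast strain BB579; buffer or medium: CSMM-D dextrose restrictive medium; technique: OD at 615 nm; schedule: 4 h cell preincubation, 48 h compound exposure, 30 °C humidified; doses: single 10 µM dose; controls: amphotericin B 10 µg/mL, positive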
Yeast life ext = compounds extending yeast replicative lifespan, primary screen, S. cerevisiae, OD615. AID 775, 2007. 0.68% of 130,000 active. inhibition of the nicotinamide effect, % at 10 µM. S. cerevisiae growth with nicotinamide; deaD strain in restrictive glucose medium;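 active = inhibition above a set limit, placed 3 SD over the median of all compounds, cut at about 26% in these data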;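 also: 0% = nicotinamide-treated wells and 100% = cells grown without nicotinamide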
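Measured by: optical density (absorbance) at 615 nm; System: modified budding yeast, DeaD strain; Medium: restrictive CSMM-D dextrose medium; Timing: 4 h preincubation then 48 h treatment at 30 °C.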
RAM inhibit = inhibitors of the yeast RAM network, primary screen, dse1pr::URA3 reporter, 5-FOA selection; S. cerevisiae dse1pr::URA3 reporter, 5-FOA growth OD615, 2 d; analog-sensitive cbk1-as2 kinase mutant strain; inhibition, % at 50 µM; 1.8% of 190,000 active; AID 868, 2007;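 active = inhibition above a set limit, 3 SD over mean compound inhibition, cut at about 8.4% in these data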;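 also: 0% = DMSO-only wells with no growth and 100% = 10 µM 1-NA-PP1 full growth; inhibition rescues growth on 5-FOA so higher OD means more RAM inhibition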
An asterisk follows results filed as active; · = no result given. Most compounds without a hit are left out; they make up all but 2.6% or so of the library.

SMILES | BB579 growth dn | Yeast life ext | RAM inhibit
CC(C)COP(=O)(OCC(C)C)C(Nc1ccccc1)c1ccc(F)cc1 (stereo unspecified) | -36 | 6 | 1
Fc1ccc(C(CCCn2nnc(-c3cccnc3)n2)c2ccc(F)cc2)cc1 | -29 | 1 | 10.0*
CCCCNC(=O)/C(C#N)=C/c1cccnc1 | -2 | 46* | 4
CC(=O)N1c2ccccc2N(Cc2ccc(C)cc2C)C(=O)C1(C)C | -6 | -9 | 0
COc1ccccc1-c1ccc(=O)n(CC(=O)Nc2ccc(C(=O)N3CCCC3)cc2)n1 | -33 | -9 | 1
CC(C)(C)n1nc2c(c1NC(=O)c1cc3ccccc3o1)CS(=O)(=O)C2 | · | · | 3
CCOCCCNC(=O)c1cc(Sc2ccc(C)cc2)nc2ccccc12 | -25 | 1 | 11*
S=c1sc2c(N3CCN(Cc4ccccc4)CC3)ncnc2n1-c1ccccc1 | -20 | -3 | 2
CCCCC(=O)NC(=S)NNC(=O)CC#N | -2 | -4 | -1
CCCCCCCCNC(=O)/C(C#N)=C/c1ccc2c(c1)OCCO2 | -24 | 5 | 9.4*
Cc1cc(C)n2nc(/C(C#N)=C/c3ccccn3)c(C#N)c2n1 | · | · | 0
COc1ccc(CCNC(=O)c2nc(-c3cccs3)no2)cc1OC | · | · | 0
Cc1ccc(N2CCOCC2)c2c1C(=O)c1ccccc1C2=O | 63* | -6 | 0
CCCC(=O)NC(c1cccs1)c1cc([N+](=O)[O-])c2cccnc2c1O (stereo unspecified) | 47* | -2 | 5
COc1cccc(C(=O)CSc2nnc(-c3cc(OC)cc(OC)c3)o2)c1 | -25 | -4 | 5
COC(=O)c1ccc(N2CCN(CC(=O)c3ccc(-c4ccccc4)cc3)CC2)c([N+](=O)[O-])c1 | 0 | -28 | -1
Cc1cc(=O)n(C2CCS(=O)(=O)C2)[nH]1 (stereo unspecified) | · | · | 0
O=C1C(=C(c2ccccc2)c2ccccc2)Nc2ccccc21 | -18 | 5 | 0
COc1ccc(CN=C2NC(=O)CC(C(=O)Nc3cc(C)cc(C)c3)S2)cc1 (stereo unspecified) | -26 | 1 | 1
CSCCC(NC(C)=O)C(=O)Oc1ccc2c3c(c(=O)oc2c1)CCCC3 (stereo unspecified) | -24 | -10 | 0
CN1CCN(S(=O)(=O)c2ccc(Oc3ccc(F)c(Cl)c3)nc2)CC1 | · | · | 1
O=c1c2ccccc2sn1-c1ccccc1 | -7 | 41* | 3
C(=C\c1nc(N2CCCC2)c2ccccc2n1)/c1ccccc1 | -18 | -7 | -1
CCn1ncc(NC(=S)NCCc2ccc(OC)c(OC)c2)c1C(N)=O | · | · | 0
CCCCCC1CCC(C(=O)O)CC1 (stereo unspecified) | 52* | -7 | 0
SMILES | BB579 growth dn | Yeast life ext | RAM inhibit
CC1=Nc2ccccc2/C1=C/c1sc(=S)n(-c2cccc(C(=O)O)c2)c1O | · | · | 10.0*
Cc1ccccc1-c1ccc(=O)n(CC(=O)Nc2ccc(S(=O)(=O)N(C)C)cc2)n1 | · | · | 8.9*
O=C(O)c1ccccc1C(=O)Nc1ccc(Oc2cccc3ccccc23)cc1 | · | · | 4
COc1ccc(NC(=O)CSc2nc3ccccc3c(=O)n2CCCN2CCCCC2)c(OC)c1 | -61 | -8 | -1
O=C(CCc1ccccc1)NC(c1cccs1)c1cc(Cl)c2cccnc2c1O (stereo unspecified) | · | · | 8
CSCCC(NC(=O)OC(C)(C)C)C(=O)Oc1ccc2c(=O)c(-c3ccc4c(c3)OCCO4)coc2c1 (stereo unspecified) | -12 | -14 | 8.7*
CCCCC(=O)NNC(=S)NC(=O)CCC | 78* | · | -1
N#Cc1nc(-c2ccco2)oc1N1CCN(c2ccccc2)CC1 | -9 | -12 | 6
N#Cc1nc(-c2ccc(OCc3ccccc3)cc2)oc1N1CCC(C(N)=O)CC1 | -3 | -23 | 8.6*
COc1ccc(C(=O)N2CCN(c3nc4cc(C)ccc4cc3C#N)CC2)c(OC)c1 | -3 | -14 | 0
COc1ccc(/C=C(/C(=O)NCc2ccccc2)c2ccccc2)cc1 | -6 | -3 | 11*
Fc1ccc(-n2nnc(-c3cccnc3)n2)cc1 | · | · | 1
O=C(CSc1oc(-c2cccs2)nc1S(=O)(=O)c1ccc(F)cc1)NCC1CCCO1 (stereo unspecified) | -14 | -8 | 9.1*
CS/C(=C/[N+](=O)[O-])Nc1cccc2c1C(C)CC2(C)C (stereo unspecified) | · | · | 1
CCOc1ccc2nc(-c3cc(NC(C)=O)ccc3O)sc2c1 | · | · | 1
CCOc1ccc(NC(=S)N2CCc3cc(OC)c(OC)cc3C2COc2ccc3c(C)cc(=O)oc3c2)cc1 (stereo unspecified) | -24 | 5 | 9.9*
COc1ccc(CCNC(=O)C(=O)N2CCCC2)cc1OC | · | · | 0
O=C(CN1C2=NCCCN2c2ccccc21)c1ccc([N+](=O)[O-])cc1 | · | · | 0
